Bioassay records: PubChem BioAssay, several laboratories
An excerpt weighted towards active compounds, which were near 9% of everything screened.
D1 allo mod: allosterically modulates the human D1 dopamine receptor; P21728; HEK293 D1, CRE-luciferase, dopamine EC30 potentiation; actives deviate in either direction; B-score at 10 µM; 5.9% of 58,000 active; AID 641;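 active means luminescence count or its row- and column-corrected plate score outside the 99.7% band of the plate's sample wells, on either side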
M1 agonist: activates the M1 muscarinic receptor. CHO-M1 cells, Fluo-4 calcium fluorescence, agonist mode; hits give high values. B-score at 10 µM. 3% of 64,000 active. AID 626;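 active means fluorescence rise, raw or as B-score row- and column-corrected plate score, outside the 99.7% band of its plate's samples, either direction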
mHtt clearance: mutant huntingtin protein clearance. HeLa Exon1htt(103Q)mCFP, aggregate imaging; zero = plate's median compound well. inhibition, % at 1.5 µM. 0.42% of 47,000 active;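 active means inhibition of aggregate fluorescence above about 70%, also judged a hit by eye on the cell image, limit read from the data, passing the limit was not always enough; inconclusive means no rule stated for this call; inactive means not judged a hit on image review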;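 further: cells exposed to compound for three days before fixation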
AP complement: orthogonal test for alternative complement pathway inhibitors; Human serum alternative complement pathway, LPS-coated ELISA, C3 deposition; tested in compound mixtures; inhibition, % at 5 µM; 0.08% of 62,000 active; AID 1235;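 active means inhibition above 30% in each of the two pooled mixtures holding the compound, so the lower value exceeds 30%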
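Test system – human serum alternative complement pathway, C3 deposition on LPS-coated wells · Buffer or medium – diluted human serum in Mg2+-EGTA GVB++ · Compound dosing – 5 µM each compound, pools of ten, 50 µM per pool · Schedule – 1 h serum-compound exposure at 37 °C · Measured by – Anti-C3 ELISA, OD 450 nm · Read-out basis – percent inhibition of C3 deposition onto LPS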
M1 antagonist: blocks the rat M1 muscarinic receptor response to acetylcholine | CHO-M1 cells, Fluo-4 calcium, ACh EC80 antagonist mode; hits give low values | B-score at 10 µM | 3.4% of 64,000 active | AID 628;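 active means calcium fluorescence response, raw or row-and-column corrected B-score, differing from the plate sample mean either way at a set confidence level, mostly lower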
Target sequence (P08482 whole entry, looked up): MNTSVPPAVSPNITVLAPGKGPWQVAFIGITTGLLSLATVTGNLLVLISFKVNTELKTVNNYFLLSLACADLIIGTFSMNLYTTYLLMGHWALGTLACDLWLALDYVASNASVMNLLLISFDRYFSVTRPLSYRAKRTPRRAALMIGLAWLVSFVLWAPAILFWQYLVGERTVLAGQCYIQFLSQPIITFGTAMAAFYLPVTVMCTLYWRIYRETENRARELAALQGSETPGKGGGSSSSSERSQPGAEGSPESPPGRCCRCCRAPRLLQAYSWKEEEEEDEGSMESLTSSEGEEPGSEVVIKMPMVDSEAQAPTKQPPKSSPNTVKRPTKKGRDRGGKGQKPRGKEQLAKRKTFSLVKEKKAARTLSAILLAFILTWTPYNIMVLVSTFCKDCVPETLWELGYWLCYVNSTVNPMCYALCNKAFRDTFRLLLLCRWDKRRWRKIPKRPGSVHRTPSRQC
D1 PAM confirm: confirmation of human D1 dopamine receptor allosteric modulators; 88% of 2,200 active; luminescence at 10 µM; shares compounds with D1 allo mod; HEK293 D1 CRE-luciferase, dopamine EC30 potentiation; hits give high values;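 active means luminescence in either of two replicates above the same-plate mean plus 3 SD of the low-dose dopamine control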
D1 no dopamine: D1 (human) signaling in absence of dopamine; AID 646; luminescence at 10 µM; 0.8% of 1,900 active; shares compounds with D1 allo mod; HEK293 D1 CRE-luciferase, luminescence, no dopamine; hits give high values; in the data active means luminescence above about 3900
Isoprot counter: alters isoproterenol CRE-luciferase response in HEK293 cells; calls only at 10 µM; shares compounds with D1 allo mod; HEK293 D1 CRE-luciferase, isoproterenol EC30 counter-screen; AID 647; 63% of 2,200 active;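 active means luminescence in either replicate above plate mean of wells with a partly effective reference agonist dose plus 3 SD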;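 further: isoproterenol raises cAMP through native beta-adrenoceptor Gs so signal bypasses D1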
Of the large screens only hits and unclear results are named; the others gave an inactive call (follow-up assays come after a bar, where shown).

Cc1nc(CN2CCN(C(=O)c3ccc(Br)cc3)CC2)cs1	none (no result: mHtt clearance)
COc1ccc(N(CC(=O)NC(C)(C)C)S(=O)(=O)c2ccccc2)cc1OC	none (no result: mHtt clearance)
O=C1COc2ccc3ccccc3c2CN1	none (no result: mHtt clearance)
COc1ccccc1Cn1c(=O)c2ccccc2n2c(SCC(=O)N3CCCCC3)nnc12	none (no result: D1 allo mod, mHtt clearance)
Cc1ccc2nc(NC(=O)c3ccc(Cn4cc(Cl)cn4)o3)sc2c1	D1 allo mod 6.6 (no result: mHtt clearance, AP complement) | D1 PAM confirm inactive | D1 no dopamine inactive | Isoprot counter inactive
CCOC(=O)CSC1=C(C#N)C(c2ccc3c(c2)OCO3)CC(=O)N1 (centres undefined)	none (no result: mHtt clearance)
CCOC(=O)c1c(NC(C)=O)no[n+]1[O-]	none (no result: mHtt clearance)
COC(=O)c1sccc1NC(=O)c1cc(C)on1	D1 allo mod 3.4 | D1 PAM confirm 10948 | D1 no dopamine inactive | Isoprot counter active
Cc1ccc(S(=O)(=O)N2CC3CCC2C3)cc1 (centres undefined)	D1 allo mod 4.4 | D1 PAM confirm 6724 | Isoprot counter inactive
COc1cc2c(cc1OC)C1=C(C#N)CC/C(=N\S(=O)(=O)c3ccccc3)N1CC2	D1 allo mod 8.72 (no result: mHtt clearance) | D1 PAM confirm 18960 | Isoprot counter active
Cc1c(Cl)ccc2c1NC(=O)[C@]21N[C@@H](CCC(N)=O)[C@H]2C(=O)N(c3ccc(F)cc3)C(=O)[C@H]21	none (no result: M1 agonist, M1 antagonist)
COc1ccc(C(=O)N2CCCCC2)cc1S(=O)(=O)Nc1ccccc1	none (no result: D1 allo mod)
Cc1cccn2c(=O)c3cc(C(=O)N4CCc5ccccc54)n(C)c3nc12	none (no result: mHtt clearance)
CSc1nc(N2CCOCC2)c2c3c(sc2n1)CCCC3	D1 allo mod 11 | D1 PAM confirm 11612 | D1 no dopamine inactive | Isoprot counter active
O=C(CN1CCC(O)(c2ccc3c(c2)OCO3)CC1)OC1CCCCC1	none
CCn1c(CSc2nnc(-c3ccoc3C)n2C)nc2cc(S(=O)(=O)N(C)C)ccc21	none
CC12CC(NC(=O)N1c1cccc(C(=O)N3CCN(c4ccccc4F)CC3)c1)c1ccccc1O2 (centres undefined)	D1 allo mod 3.5 (no result: mHtt clearance) | D1 PAM confirm inactive | D1 no dopamine inactive | Isoprot counter inactive
N#CCCC12CCCCC1=Nc1ccccc12 (centres undefined)	none (no result: mHtt clearance)
O=C1COc2ccc(C(=O)c3ccccc3)cc2CN1	D1 allo mod 4.7 | D1 PAM confirm 5740 | D1 no dopamine inactive | Isoprot counter inactive
CC(C)C1N=C2c3ccccc3N=C(SCC#N)N2C1=O (centres undefined)	D1 allo mod 5.1 (no result: mHtt clearance) | D1 PAM confirm 10160 | D1 no dopamine inactive | Isoprot counter inactive
CCSc1nc(N2CCOCC2)c2ccccc2n1	D1 allo mod 10 | D1 PAM confirm 15840 | Isoprot counter active
COc1ccc(-n2ncc3c(NCCCN4CCOCC4)ncnc32)cc1	none (no result: mHtt clearance)
CN1CCc2c(c3ccccc3n2C)C1	none (no result: D1 allo mod, M1 agonist, AP complement, M1 antagonist)
CCCn1c(-c2ccc(OC)cc2)nc2nc3ccccc3nc21	none
O=C(C1CCN(S(=O)(=O)c2cccc3cccnc23)CC1)N1CCN(c2ccccc2)CC1	none (no result: mHtt clearance)
c1ccc(Oc2nc(Oc3ccccc3)nc(N3CCOCC3)n2)cc1	D1 allo mod 3.7 | D1 PAM confirm 6884 | Isoprot counter active
CC(C)CSc1nc2c(c(=O)[nH]c(=O)n2C)n1CCc1ccccc1	D1 allo mod 19 | D1 PAM confirm 14104 | D1 no dopamine inactive | Isoprot counter active
CCC(C)[C@H](NC(=O)Nc1ccc(C(C)=O)cc1)C(=O)OC (some centres undefined)	none (no result: mHtt clearance)
Cc1cccc(C)c1NC(=O)c1cc(S(=O)(=O)N2CCOCC2)ccc1F	none
N#Cc1nc(-c2cccs2)oc1NCC1CCCO1 (centres undefined)	D1 allo mod 12.9 (no result: mHtt clearance) | D1 PAM confirm 18624 | Isoprot counter inactive
Cc1ccc(CN(c2ccc(C(=O)N3CCCC3)cc2)S(C)(=O)=O)cc1	none (no result: mHtt clearance)
CCOC(=O)CN(C(=O)CSc1nnc(-c2ccc(OC)c(OC)c2)o1)c1ccc(F)cc1	D1 allo mod 3.06 (no result: mHtt clearance) | D1 PAM confirm 8044 | D1 no dopamine inactive | Isoprot counter inactive
CC(C)(C)NC(=O)C1CCCN(S(=O)(=O)c2cccc3cccnc23)C1 (centres undefined)	none (no result: mHtt clearance)
CCCCOc1ccc(/C=c2\sc3ncnn3c2=O)cc1	D1 allo mod 2.7 | D1 PAM confirm 11772 | D1 no dopamine inactive | Isoprot counter active
COc1ccc(C(=O)Cn2nnc(-c3cccs3)n2)cc1	none (no result: mHtt clearance)
CC1(C)Cc2c(c(N3CCOCC3)nc3sc(C#N)c(N)c23)CS1	none (no result: mHtt clearance)
c1ccc(Cn2nnc3c(N4CCCCCC4)ncnc32)cc1	D1 allo mod 6.4 (no result: mHtt clearance) | D1 PAM confirm 7556 | D1 no dopamine inactive | Isoprot counter active
c1ccc2[nH]c(CN3CCCCC3)nc2c1	none (no result: D1 allo mod, M1 agonist, AP complement, M1 antagonist)
Cn1c(=O)[nH]c(=O)c2c1nc(SCC(O)CO)n2Cc1ccccc1Cl (centres undefined)	none
O=C(CCn1c(=O)oc2ccccc21)Nc1cccc(Cl)c1	D1 allo mod 14 (no result: mHtt clearance) | D1 PAM confirm inactive | D1 no dopamine inactive | Isoprot counter inactive
CCOC(=O)c1ccc(N/C=C/C(=O)c2ccco2)cc1	none (no result: D1 allo mod, M1 agonist, AP complement, M1 antagonist)
Cn1c(=O)[nH]c(=O)c2[nH]c(N(Cc3ccccc3)Cc3ccccc3)nc21	D1 allo mod 8.37 | D1 PAM confirm 16252 | Isoprot counter active
Brc1ccccc1-c1nnc2sc(-c3ccc4c(c3)OCCO4)nn12	D1 allo mod 3.8 | D1 PAM confirm 7796 | D1 no dopamine inactive | Isoprot counter active
CCOC(=O)CSC1=C(C#N)C(c2ccc(C)o2)CC(=O)N1 (centres undefined)	D1 allo mod 5.35 (no result: mHtt clearance) | D1 PAM confirm 9204 | D1 no dopamine inactive | Isoprot counter inactive
COc1ccc(-c2nc(CSCC(=O)N3CCN(c4cccc(C)c4)C(C)C3)c(C)o2)cc1OC (centres undefined)	D1 allo mod 12 (no result: mHtt clearance) | D1 PAM confirm 12288 | Isoprot counter active
CCOC(=O)/C=C1\SCC(=O)N1CCOc1cccc(Br)c1	none (no result: mHtt clearance)
CC1(C)Cc2c(c(-c3ccco3)[nH]c(=O)c2C#N)CO1	D1 allo mod 4.3 (no result: mHtt clearance) | D1 PAM confirm 15660 | D1 no dopamine inactive | Isoprot counter active
CCOC(=O)c1ccc(NC(=O)c2nccnc2C(=O)O)cc1	none (no result: D1 allo mod, mHtt clearance)
COC(=O)c1ccc(CSc2nc3ccccc3c(=O)n2Cc2ccco2)o1	D1 allo mod 6.5 (no result: mHtt clearance) | D1 PAM confirm 9240 | D1 no dopamine inactive | Isoprot counter active
CN(Cc1ccccc1)c1nc2c(c(=O)[nH]c(=O)n2C)n1CCCc1ccccc1	D1 allo mod 5.13 (no result: mHtt clearance) | D1 PAM confirm 12224 | D1 no dopamine inactive | Isoprot counter active
CCCCN(CCCNC(=O)C1CCN(S(=O)(=O)CC)CC1)c1ccccc1	none
CCOC(=O)CSc1nnc(CNC(=O)c2ccco2)n1C	none
C=CCOC(=O)C(C#N)c1nc2ccccc2nc1N1CCCC1 (centres undefined)	D1 allo mod 3.1 | D1 PAM confirm 15796 | D1 no dopamine inactive | Isoprot counter active
